Laboratory results reported in ChEMBL document CHEMBL1123088, “Synthesis and characterization of selected heteroarotinoids. Pharmacological activity as assessed in vitamin A deficient hamster tracheal organ cultures. Single-crystal X-ray diffraction analysis of 4,4-dimethylthiochroman-6-yl methyl ketone 1,1-dioxide and ethyl …” (1985).

Columns and labels:
[1] = system: Cricetinae gen. sp.; assay: Percent activity in the Hamster tracheal organ culture assay at concentration 10e-10 (M); format: functional, Cricetulus griseus, Trachea
Summary of the method: (§1)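 Tracheas taken from vitamin A-deficient hamsters were kept in organ culture and scored for reversal of squamous keratinization of the epithelium. All-trans-retinoic acid was run at the same time as a reference in each separate experiment. ED50 is the molar dose that reverses keratinization in 50% of the retinoid-deficient tracheas.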

[2] = system: Cricetinae gen. sp.; assay: Percent activity in the Hamster tracheal organ culture assay at concentration 10e-8(M); format: functional, Cricetulus griseus, Trachea; summary of the method: as §1
[3] = system: Cricetinae gen. sp.; assay: Percent activity in the Hamster tracheal organ culture assay at concentration 10e-9 (M); format: functional, Cricetulus griseus, Trachea; summary of the method: as §1
[4] = system: Cricetinae gen. sp.; assay: Dose for reversal of keratinization in epithelium of 50% of retinoid-deficient hamster tracheas in organ culture; format: functional, Cricetulus griseus; conditions: Trachea, read-out: ED50 (the source's name); summary of the method: as §1
[5] = system: Cricetinae gen. sp.; assay: Percent activity in the Hamster tracheal organ culture assay at concentration 10e-11 (M); format: functional, Cricetulus griseus, Trachea; summary of the method: as §1
[6] = system: Cricetinae gen. sp.; assay: Percent activity in the Hamster tracheal organ culture assay at concentration 10e-12 (M); format: functional, Cricetulus griseus, Trachea; summary of the method: as §1
[7] = system: Cricetinae gen. sp.; assay: The dose for reversal of keratinization in epithelium of 50% of retinoid-deficient hamster tracheas in organ culture; format: functional, Cricetulus griseus; conditions: Trachea, read-out: ED50 (the source's name); summary of the method: as §1
[8] = system: Cricetinae gen. sp.; assay: Percent activity in the Hamster tracheal organ culture assay at concentration 10e-11 (M) in experiment B; format: functional, Cricetulus griseus, Trachea; summary of the method: as §1
[9] = system: Cricetinae gen. sp.; assay: Dose for reversal of keratinization in epithelium of 50% of retinoid-deficient hamster tracheas in organ culture in experiment A; format: functional, Cricetulus griseus; conditions: Trachea, read-out: ED50 (the source's name); summary of the method: as §1
[10] = system: Cricetinae gen. sp.; assay: Percent activity in the Hamster tracheal organ culture assay at concentration 10e-10 (M) in experiment B; format: functional, Cricetulus griseus, Trachea; summary of the method: as §1
[11] = system: Cricetinae gen. sp.; assay: Percent activity in the Hamster tracheal organ culture assay at concentration 10e-12 (M) in experiment D; format: functional, Cricetulus griseus, Trachea; summary of the method: as §1
[12] = system: Cricetinae gen. sp.; assay: Percent activity in the Hamster tracheal organ culture assay at concentration 10e-10 (M) in experiment D; format: functional, Cricetulus griseus, Trachea; summary of the method: as §1
[13] = system: Cricetinae gen. sp.; assay: Percent activity in the Hamster tracheal organ culture assay at concentration 10e-11 (M) in experiment D; format: functional, Cricetulus griseus, Trachea; summary of the method: as §1
[14] = system: Cricetinae gen. sp.; assay: Dose for reversal of keratinization in epithelium of 50% of retinoid-deficient hamster tracheas in organ culture in experiment D; format: functional, Cricetulus griseus; conditions: Trachea, read-out: ED50 (the source's name); summary of the method: as §1
[15] = system: Cricetinae gen. sp.; assay: Dose for reversal of keratinization in epithelium of 50% of retinoid-deficient hamster tracheas in organ culture in experiment B; format: functional, Cricetulus griseus; conditions: Trachea, read-out: ED50 (the source's name); summary of the method: as §1
[16] = system: Cricetinae gen. sp.; assay: Percent activity in the Hamster tracheal organ culture assay at concentration 10e-12 (M) in experiment A; format: functional, Cricetulus griseus, Trachea; summary of the method: as §1
[17] = system: Cricetinae gen. sp.; assay: Percent activity in the Hamster tracheal organ culture assay at concentration 10e-12 (M) in experiment B; format: functional, Cricetulus griseus, Trachea; summary of the method: as §1
[18] = system: Cricetinae gen. sp.; assay: Percent activity in the Hamster tracheal organ culture assay at concentration 10e-11 (M) in experiment C; format: functional, Cricetulus griseus, Trachea; summary of the method: as §1
[19] = system: Cricetinae gen. sp.; assay: Percent activity in the Hamster tracheal organ culture assay at concentration 10e-12 (M) in experiment C; format: functional, Cricetulus griseus, Trachea; summary of the method: as §1
[20] = system: Cricetinae gen. sp.; assay: Percent activity in the Hamster tracheal organ culture assay at concentration 10e-10 (M)
[21] = system: Cricetinae gen. sp.; assay: Dose for reversal of keratinization in epithelium of 50% of retinoid-deficient hamster tracheas in organ culture in experiment C; format: functional, Cricetulus griseus; conditions: Trachea, read-out: ED50 (the source's name); summary of the method: as §1
[22] = system: Cricetinae gen. sp.; assay: Percent activity in the Hamster tracheal organ culture assay at concentration 10e-11 (M) in experiment A; format: functional, Cricetulus griseus, Trachea; summary of the method: as §1
[23] = system: Cricetinae gen. sp.; assay: Percent activity in the Hamster tracheal organ culture assay at concentration 10e-10 (M) in experiment C; format: functional, Cricetulus griseus, Trachea; summary of the method: as §1

C/C(=C\c1ccc(C(=O)O)cc1)c1ccc2c(c1)C(C)(C)CCO2
Activity [1]: 18.6% | Activity [2]: 71.4% | Activity [3]: 71.4% | EC50 [4]: 0.6 nM

CCOC(=O)c1ccc(/C=C(\C)c2ccc3c(c2)C(C)(C)CCS3)cc1
Activity [1]: 53.8% | Activity [5]: 28.6% | Activity [3]: 100% | EC50 [4]: 0.06 nM | Activity [6]: 33.7%

CCOC(=O)c1ccc(/C=C(\C)c2ccc3c(c2)C(C)(C)CCO3)cc1
Activity [1]: 50% | Activity [5]: 28.2% | Activity [3]: 100% | EC50 [4]: 0.1 nM

CCOC(=O)c1ccc(/C=C(\C)c2ccc3c(c2)C(C)(C)CC[S+]3[O-])cc1 (centres undefined)
Activity [1]: 57.1% | Activity [5]: 11.1% | Activity [2]: 100% | EC50 [7]: 0.1 nM | Activity [3]: 100%

CC1=C(/C=C/C(C)=C/C=C/C(C)=C/C(=O)O)C(C)(C)CCC1 [TRETINOIN]
Activity [8]: 53.8% | EC50 [9]: 0.02 nM | Activity [10]: 100% | Activity [11]: 33.3% | Activity [12]: 83.7% | Activity [13]: 50% | EC50 [14]: 0.01 nM | EC50 [15]: 0.009 nM | Activity [16]: 23.1% | Activity [17]: 23.1% | Activity [18]: 50% | Activity [19]: 16.7% | Activity [20]: 76.9% | EC50 [21]: 0.1 nM | Activity [22]: 41.7% | Activity [23]: 83.3%
